In series [1] the target is E. coli uracil DNA glycosylase (UDG) (Escherichia coli, UniProt P12295). The series can be described thus: UDG assay. The series is classed as biochemical.
The next series has as its target A3G-ssDNA complex (Homo sapiens, UniProt Q9HC16). The series can be described thus: EMSA of A3G-ssDNA complex formation. In kind it is binding. The conditions noted are these: 0.64 μM A3G, 0.08 μM ssDNA, 50 μM compound, dose response 2, 5, 10 μM.
In another series the target is A3G C321A (Homo sapiens, UniProt Q9HC16, C321A). The series can be described thus: deaminase assay with A3G-C321A mutant. The series is classed as biochemical. The conditions noted are these: dose response, parallel to wildtype A3G. Summed up: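 Wildtype A3G and the C321A mutant were purified side by side as myc-His proteins (>80% homogeneity) from HEK293T cells and tested at varying test compound concentrations. Reactions ran 2 h at 37 °C with 6-FAM/TAMRA ssDNA and UDG, followed by NaOH cleavage, neutralisation and fluorescence at 490/520 nm. Triplicates were normalised to DMSO-only controls and given as mean with SD.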
Sequence of A3G C321A (Q9HC16 whole entry C321A): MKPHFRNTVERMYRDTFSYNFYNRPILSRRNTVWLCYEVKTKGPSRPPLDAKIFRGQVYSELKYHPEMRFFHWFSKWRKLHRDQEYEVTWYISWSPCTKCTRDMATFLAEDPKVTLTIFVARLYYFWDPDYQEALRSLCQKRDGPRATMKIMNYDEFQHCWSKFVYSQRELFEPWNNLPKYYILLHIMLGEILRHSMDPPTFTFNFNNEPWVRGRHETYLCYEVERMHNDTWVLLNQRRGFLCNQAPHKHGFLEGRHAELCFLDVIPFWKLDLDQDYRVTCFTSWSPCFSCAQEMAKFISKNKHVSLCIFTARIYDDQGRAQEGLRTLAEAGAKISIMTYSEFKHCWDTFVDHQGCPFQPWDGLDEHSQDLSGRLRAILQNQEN

Another series deals with human A3G (APOBEC3G) (Homo sapiens, UniProt Q9HC16). Briefly: fluorescence-based ssDNA cytosine deaminase assay, A3G. The series is classed as biochemical.
Sequence of human A3G (APOBEC3G) (Q9HC16 whole entry): as the sequence (Q9HC16 whole entry C321A) above, with A321C counted along it
Another series deals with A3G-C308A (Homo sapiens, UniProt Q9HC16, C308A). Briefly: deaminase assay with A3G-C308A mutant. The series is classed as biochemical. The conditions noted are these: varying concentrations, parallel to wildtype A3G. In a few lines: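 Full-length human A3G-C308A-mycHis and wildtype A3G were purified from HEK293T cells via the C-terminal His6 tag and assayed in parallel over varying test compound concentrations. Enzyme was diluted in Tris pH 7.4 buffer with protease inhibitors, then incubated 2 h at 37 °C with 10 pmol 6-FAM/TAMRA ssDNA and UDG. NaOH was added for 30 min at 37 °C, then neutralised. Fluorescence read at ex 490/em 520 nm.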
Sequence of A3G-C308A (Q9HC16 whole entry C308A): as the sequence (Q9HC16 whole entry C321A) above, with C308A, A321C counted along it

The target of the next series is human A3A (APOBEC3A) (Homo sapiens, UniProt P31941). The series can be described thus: fluorescence-based ssDNA cytosine deaminase assay, A3A. In kind it is biochemical.
Sequence of human A3A (APOBEC3A) (P31941 whole entry): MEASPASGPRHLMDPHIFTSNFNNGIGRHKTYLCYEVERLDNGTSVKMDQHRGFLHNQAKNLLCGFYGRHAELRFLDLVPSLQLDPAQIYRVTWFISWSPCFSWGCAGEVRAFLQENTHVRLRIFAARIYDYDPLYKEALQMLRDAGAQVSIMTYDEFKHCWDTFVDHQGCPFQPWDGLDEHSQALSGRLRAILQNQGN
The target of a further series is HIV-1 RNase H (Human immunodeficiency virus type 1 group M subtype B, UniProt P04585). The series can be described thus: HIV-1 RNase H inhibition assay. The series is classed as biochemical. Conditions: read-out: IC50 Values RNase H; A3G inhibitors, this study.
The next series has as its target full-length A3G Cys321 (Homo sapiens, UniProt Q9HC16). The series can be described thus: LC-MS/MS of tryptic peptides of inhibitor-treated A3G. The series is classed as binding. Conditions: full-length A3G incubated with compound, in-gel trypsin digestion.
A further series has as its system murine model of diabetes. The conditions noted are these: oral dosing; cited from earlier work.
For series [2] the following is noted: cited from earlier work.

Where two headings read alike, the source gives them in different places.

Sequence of A3G-ssDNA complex (Q9HC16 whole entry, one chain of several): as the sequence (Q9HC16 whole entry C321A) above, with A321C counted along it
Sequence of E. coli uracil DNA glycosylase (UDG) (P12295 whole entry): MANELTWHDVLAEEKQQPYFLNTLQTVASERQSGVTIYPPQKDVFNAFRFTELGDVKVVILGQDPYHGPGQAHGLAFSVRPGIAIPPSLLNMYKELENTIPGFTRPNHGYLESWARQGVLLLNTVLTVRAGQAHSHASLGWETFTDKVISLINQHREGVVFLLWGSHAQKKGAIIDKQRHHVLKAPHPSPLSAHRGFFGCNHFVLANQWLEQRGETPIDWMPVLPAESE
Sequence of full-length A3G Cys321 (Q9HC16 whole entry): as the sequence (Q9HC16 whole entry C321A) above, with A321C counted along it

By IC50 is commonly meant the concentration that inhibits the measured activity by half. In the case of `CN(N=O)c1ccc(O)c(O)c1` [MN30, Methyl-3,4-dephostatin], the IC50 in series [1] (read-out: IC50 Values UDG, no deaminase, uracil ssDNA substrate) was > 200 µM; at human A3G (APOBEC3G) (read-out: IC50 Values A3G, dose response, purified full-length A3G-mycHis), 9.1 µM; at human A3A (APOBEC3A) (read-out: IC50 Values A3A, dose response, purified A3A-mycHis), > 200 µM; at HIV-1 RNase H, > 25 µM. In addition, the “inhibition of A3G's ssDNA binding activity (A3G-ssDNA complex formation)” value on A3G-ssDNA complex was “no inhibition”. The “susceptibility of A3G C321A deaminase activity to inhibition” value at A3G C321A was “fully resistant”. Also, the “susceptibility of A3G-C308A deaminase activity to inhibition” value on A3G-C308A is on record as “wildtype susceptibility”. At full-length A3G Cys321, the “mass addition to C321 containing tryptic peptide (covalent modification)” value is on record as 167.11 Da. Also, in the series on murine model of diabetes, the “efficacy in a murine model of diabetes” value is given as “demonstrated efficacy”.
As to `CN(N=O)c1cc(O)ccc1O` [MN10, Dephostatin], the stability entry in series [2] is given as “too unstable for most biological applications”. The values for the IC50 (in [1]; at human A3G (APOBEC3G); at human A3A (APOBEC3A)) were > 200 µM, 0.43 µM and 150 µM, respectively. Moreover, the “inhibition of A3G's ssDNA binding activity (A3G-ssDNA complex formation)” value at A3G-ssDNA complex is reported as “only exceptions”.
